High-throughput results: PubChem, several laboratories
The list is not random: actives were taken first. Their share in the collection is about 4.7%.
MT1-MMP act inh: inhibitors of human MT1-MMP activation; P50281; GFP/RFP ratio change, % at 20 µM; 360,000 compounds, 0.061% hits; HT1080 RFP-PRO-GFP cells, GFP/RFP ratio fluorescence, overnight; percent of plate control window, DMSO zero;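 active = GFP/RFP ratio change of at least 30% with cell ATP level not reduced by more than half and red fluorescence within 50% of control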
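Assay system: HT1080 RFP-PRO-GFP cells. Benchmarks: DMSO vehicle wells and RFP-L50D-GFP reporter cell wells. Times: overnight cell settling, then overnight compound exposure, 37 °C, 5% CO2. Compound: 20 µM single dose, 1% DMSO. Read-out basis: GFP/RFP fluorescence ratio.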
NR3A LBD binder: modulates the human NR3A ligand-binding domain. NR3A LBD differential scanning fluorimetry, Tm shift; 0% = protein alone, 100% = glycine-bound protein. Tm shift relative to glycine control, % at 25 µM. 340,000 compounds, 2.5% hits. AID 1259313;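 active = melting temperature shift of at least 10% of the positive control shift, at one fixed dose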
SKN-1 block: inhibitors of C. elegans SKN-1 | C. elegans VP596 Pgst-4::GFP/RFP ratio, acrylamide-induced, 24 h | inhibition, % at 21.8 µM | 360,000 compounds, 0.49% hits | AID 624304;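 active = interference check ratio from 0.5 to 1.5 plus GFP to RFP signal ratio inhibition reaching or exceeding a fixed threshold, cut at about 30% in these data, passing the limit was not always enough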
ADAM17 inh: ADAM17 inhibition, QFRET primary screen. P78536. recombinant ADAM17, EDANS/DABCYL FRET peptide cleavage. inhibition, % at 6.95 µM. AID 720648. 370,000 compounds, 0.83% hits;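 active = inhibition above the mean of compounds lying between control limits plus 3 SD, set per campaign, cut at about 8.5% in these data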;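 note: 0% = DMSO-only wells as the low control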
MPTP block: permeability transition pore inhibition. AID 602449. 360,000 compounds, 1.4% hits. inhibition, % at 10 µM. isolated mouse mitochondria, Ca2+ swelling absorbance, 30 min;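 active = inhibition of 50% or more, scaled per plate between neutral and stimulator controls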;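 note: 0% = DMSO wells given calcium and 100% = 1 mM EGTA wells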
ADAM10 inh: inhibitors of human ADAM10; recombinant ADAM10, EDANS/DABCYL FRET peptide cleavage, 3 h; inhibition, % at 7 µM; 370,000 compounds, 0.62% hits; AID 720582;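 active = inhibition above a per-campaign cutoff equal to the mean of compounds falling between control-based bounds plus 3 SD, cut at about 20% in these data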;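 note: 0% = DMSO wells while the 100% control is not disclosed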
Target sequence (O14672 214-748 limits assumed): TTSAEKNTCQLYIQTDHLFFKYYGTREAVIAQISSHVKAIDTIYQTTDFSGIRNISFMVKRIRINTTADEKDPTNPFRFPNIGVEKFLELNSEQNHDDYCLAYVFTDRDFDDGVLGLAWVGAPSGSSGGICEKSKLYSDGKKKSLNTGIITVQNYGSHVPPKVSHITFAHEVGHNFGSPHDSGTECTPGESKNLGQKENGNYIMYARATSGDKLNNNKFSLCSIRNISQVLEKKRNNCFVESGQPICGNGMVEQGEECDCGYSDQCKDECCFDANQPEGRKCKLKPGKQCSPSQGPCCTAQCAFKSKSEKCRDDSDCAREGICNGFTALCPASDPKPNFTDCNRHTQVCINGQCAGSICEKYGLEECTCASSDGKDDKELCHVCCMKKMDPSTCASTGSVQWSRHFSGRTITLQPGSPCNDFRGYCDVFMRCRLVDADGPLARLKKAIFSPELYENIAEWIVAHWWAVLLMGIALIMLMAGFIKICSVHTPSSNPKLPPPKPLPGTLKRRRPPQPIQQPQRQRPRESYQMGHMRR
MPTP counter: Rhodamine 123 counter-screen of mitochondrial pore hits | shares compounds with MPTP block | 5,000 compounds, 78% hits | isolated mitochondria, membrane potential, Rhodamine 123 fluorescence | inhibition, % at 10 µM; in the data active = inhibition above about 22%;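 note: 0% = DMSO vehicle and 100% = positive control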
MPTP swell DR: MPTP inhibition, dose response swelling confirmation; shares compounds with MPTP block; isolated mitochondria swelling, absorbance; IC50, µM; 780 compounds, 58% hits; AID 651561; in the data active = IC50 below about 20 µM
MPTP counter DR: counter-screen for mitochondrial permeability transition pore inhibitors, dose response; 780 compounds, 49% hits; IC50, µM; isolated mitochondria counterscreen, fluorescence read-out; AID 651564; shares compounds with MPTP block; in the data active = IC50 below about 80 µM
* hit, by the source's call; i = inactive; / = not tested or not shown.

SMILES	MT1-MMP act inh	NR3A LBD binder	SKN-1 block	ADAM17 inh	MPTP block	ADAM10 inh	MPTP counter	others
CCCCCOc1ccccc1C(=O)NCCCC(=O)O	1	2	-8	1	-2	2	/
CCc1cccc(NC(=O)Nc2ccc3c(c2)OCO3)c1	2	1	-12	1	59*	3	76*
Cc1sc2ncnc(NCc3cccs3)c2c1C	12	1	2	-2	92*	-2	92*
C/C(=N/NS(=O)(=O)c1ccc(C)cc1C)c1ccc2c(c1)OCO2	1	0	11	0	2	-1	/
Cc1cc(NC2CCCCC2)nc(NCc2ccccc2)n1	-9	-4	2	-4	86*	-9	111*
CC1(C(=O)OCC(=O)Nc2ccccc2)CC1(Cl)Cl (configuration not stated)	0	-1	1	-1	0	3	/
Cc1ccc(C)c(OCC(O)CN2CCC(CN3C(=O)c4cccc5cccc(c45)C3=O)CC2)c1 (configuration not stated)	-12	-4	3	-27	100*	-99	92*
O=C(N/N=C/c1cc(Br)ccc1O)Nc1ccccc1	7	28*	8	-29	99*	-76	65*
C=CCN(c1ccc(C(=O)Nc2ccc(C)cc2)cc1)S(C)(=O)=O	4	-1	-13	-1	0	2	/
CCOCCCn1c(SCC(=O)Nc2oc(C)c3c(C)n[nH]c(=O)c23)nnc1-c1ccncc1	0	/	0	-2	0	-12	/
COc1ccc(Nc2cc(C)nc(NCc3ccccc3)n2)cc1	14	-3	0	0	57*	2	47*
O=C(Nc1ccncc1)Nc1ccc(F)c(Cl)c1	-2	8	-16	4	92*	-1	107*
Cc1cccc(-c2cc3nc(C)c(C)c(NCCCn4ccnc4)n3n2)c1	4	-2	12	-4	1	-15	/
O=C(NC(=S)Nc1ccc(CN2CCCCC2)cc1)c1cccc(OCc2ccccc2)c1	7	-4	9	3	84*	5	-3	MPTP swell DR=i;MPTP counter DR=>80
CCSc1nnc(NC(=O)c2cccc(S(=O)(=O)N(C)c3ccccc3)c2)s1	0	-20	8	6	43	13	/
C(=N\Nc1nc2ccccc2s1)/c1cccs1	-5	-2	20	1	3	1	/
CCN(CC)C(=O)[C@H]1CC(CC(=O)NC(C)(C)C)C(=O)N2CCc3c([nH]c4ccc(OC)cc34)[C@]12C (some centres not stated)	1	-1	-4	-4	1	-2	/
Cc1ccc2nc(-c3ccccc3)cn2c1	-1	-1	19	-44	0	-151	/
O=[N+]([O-])c1ccc(NS(=O)(=O)c2ccc(Cl)c(Cl)c2)cc1	4	/	9	2	86*	2	102*
COc1ccc(OCCCCc2c(C)n[nH]c2C)cc1	2	-2	-11	3	51*	-3	36*
CSc1cccc(NC(=S)N2CCCN(Cc3ccccc3F)C2)c1	2	-1	-1	-1	69*	5	81*
COC(=O)c1c(C)oc2ccc(NS(=O)(=O)c3cccs3)cc12	4	-3	-11	3	92*	4	57*
O=C(Nn1c(C2CCCCC2)nc2ccccc2c1=O)c1ccc(Cl)c([N+](=O)[O-])c1	0	3	6	3	72*	0	83*
Cc1cc(C)c(S(=O)(=O)NCc2ccncc2)c(C)c1	-8	-1	-2	2	87*	4	72*
c1coc(CNc2nc3nonc3nc2NCc2ccco2)c1	-6	-3	-15	-3	96*	-27	95*
SMILES	MT1-MMP act inh	NR3A LBD binder	SKN-1 block	ADAM17 inh	MPTP block	ADAM10 inh	MPTP counter	others
CCOc1ccc(S(=O)(=O)Nc2cccc(N(C)S(C)(=O)=O)c2)cc1	-5	0	19	-4	95*	2	42*
CCCN(CCC)S(=O)(=O)c1ccc(C(=O)NCc2ccc3c(c2)OCO3)cc1	4	-18	3	6	1	-10	/
O=C(NN1C(=O)NC2(CCCCC2)C1=O)c1ccc(Cl)s1	2	2	8	1	0	-10	/
O=C(N/N=C/c1ccc(-c2ccc(S(=O)(=O)Nc3ncccn3)cc2)o1)c1cc2ccccc2cc1O	1	3	7	-31	3	-99	/
Cc1nc2cc(-c3ccsc3-n3c(C)ccc3C)[nH]n2c(=O)c1Cl	-81	0	14	-40	67*	-130	51*
CC(=O)c1noc(C)c1C(=O)Nc1nccs1	-3	3	-2	-4	-2	-4	/
CC(=O)c1c(C)[nH]c(C(=O)CSc2ncnc3sc(-c4ccccc4)cc23)c1C	-5	-2	13	-7	96*	-27	39*
CCC(C)(C)n1nnnc1C(c1ccccc1)N1CCN(Cc2ccccc2)CC1 (configuration not stated)	-6	4	-1	1	1	-3	/
Cc1ccc2[nH]c3c(NCc4ccco4)ncnc3c2c1	7	-2	8	-127	60*	-405	85*
O=C(Cc1coc(-c2ccc(F)cc2)n1)NC1CCCCC1	0	5	6	-1	0	5	/
CC(C)(C)c1ccc(NC(=O)N2CCN(c3ccc([N+](=O)[O-])cn3)CC2)cc1	-7	-4	1	0	67*	-8	54*
Cc1sc2ncnc(N3CCN(S(=O)(=O)c4ccc(F)cc4)CC3)c2c1C	-5	1	7	-1	56*	0	66*
CN(C)c1ccc(NS(=O)(=O)c2cccc(Cl)c2)cc1	3	-5	5	-3	1	3	/
Cc1c([C@@H]2C[C@H]3CN(Cc4cccc(Cl)c4)C(=O)[C@]34CCCN24)cnn1C	-10	-2	13	-2	-1	2	/
